Source: PubChem BioAssay
Active and inactive are the calls of the source.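 Rule for the calls, unless noted: active = primary screen hit whose calcium fluorescence ratio, in both repeats, exceeds the weak agonist control mean by 3 SD; inactive = the rest.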

Each compound was assayed on TRPC4 beta (transient receptor potential cation channel C4), mouse (assay: potentiation of DAMGO EC20 TRPC4 response – cell-based, Fluo-4, HEK293 TRPC4beta/mu-opioid, confirmation (AID 2555)). Settings: DAMGO EC20, Fluo-4 calcium flux, at 10 µM; active compounds read high.
For Cc1cccn2c(CNCCc3ccccn3)c(C(=O)N3CCOCC3)nc12, the outcome was “inactive”. For COc1ccc(/C=N/NC(=O)C2COc3ccccc3O2)cc1OC (stereo not drawn), the outcome was “inactive”. For CN(C)CCNC(=O)c1c(NC(=O)c2ccccc2)sc2c1CCCC2, the outcome was “inactive”. Cc1ccccc1N1CC(O)(c2ccccc2)[N+]2=C1SCC2 (stereo not drawn) was tested, and the outcome was “inactive”. With CC(C)Cc1ccc(CN2CCCC(NC(=O)CCn3cnnn3)C2)cc1 (stereo not drawn) the outcome was “inactive”. With CN1CCN(Cc2nc3c(c(=O)[nH]c(=O)n3C)n2Cc2c(F)cccc2Cl)CC1 the outcome was “inactive”. With O=C(CC1C(=O)NCCN1Cc1cccc(Oc2ccccc2)c1)NCCc1ccccn1 (stereo not drawn) the outcome was “inactive”. With CN(C)CCCN(C(=O)c1ccc(Cl)s1)c1nc2cc3c(cc2s1)OCO3 the outcome was “inactive”. In the case of Cc1cc(CSC(=N)N)c(CSC(=N)N)cc1C, the outcome is reported as “inactive”. For COC(=O)c1ccc(N2CCN(C)CC2)c(NC(=O)c2ccc(Br)o2)c1, the outcome was “inactive”. CCc1cc(OCCN(C)C)ccc1Cl was tested, and the outcome was “inactive”. For C=CCn1c(/N=C/c2ccc(N(C)C)cc2)nc2ccccc21, the potentiation was 24% (active). With CCC1CCCCN1S(=O)(=O)c1ccc(C(=O)N(CCCN(C)C)c2nc3cc4c(cc3s2)OCO4)cc1 (stereo not drawn) the outcome was “inactive”. For CCn1c(CN2CCN(Cc3ccc(C)cc3)C(CCO)C2)nc2ccccc21 (stereo not drawn), the outcome was “inactive”. For O=C(NCc1ccccc1)C1=C[C@@H](C2CCCCC2)C[C@@H](OCc2ccc(CO)cc2)O1, the outcome was “inactive”. CCN1CCCC1CNS(=O)(=O)c1c(C)cc(C)cc1C (stereo not drawn) was tested, and the outcome was “inactive”. With CSc1ccc(C(=O)NCC(c2ccco2)N(C)C)cc1[N+](=O)[O-] (stereo not drawn) the outcome was “inactive”. Cc1ccc2nc(N(CCCN(C)C)C(=O)c3ccc(S(=O)(=O)N4CCc5ccccc5C4)cc3)sc2c1 was tested, and the outcome was “inactive”. COc1ccccc1/C=C/CN1CCCC(CCC(=O)NCc2ccc(F)c(F)c2)C1 (stereo not drawn) was tested, and the outcome was “inactive”. In the case of CC[C@@H](C)[C@H](CNC)NC[C@@H](Cc1cccc2ccccc12)NCCc1cccc(C(F)(F)F)c1, the outcome is reported as “inactive”. With CC(C)C1CC(CCNCc2ccc(N(C)C)cc2)(c2ccccc2)CCO1 (stereo not drawn) the outcome was “inactive”. Clc1cc(Cl)cc(C2=NC(Cc3ccccc3)CO2)c1 (stereo not drawn) was tested, and the outcome was “inactive”. With O=C(NCCc1cnc[nH]1)c1ccc(-c2ccccc2)cc1 the outcome was “inactive”. With COCC1CCN(Cc2cn(-c3ccccc3F)nc2-c2cc(C)sc2C)CC1 the outcome was “inactive”. Cc1cc(C)cc(NC(=S)N2CCN(c3ncc(C(F)(F)F)cc3Cl)CC2)c1 was tested, and the outcome was “inactive”. For CC(C)C1CC(CCNCc2ccc3c(c2)OCO3)(c2ccccc2)CCO1 (stereo not drawn), the outcome was “inactive”. For Cc1ccc(CNC(=O)C2CCCN(Cc3cnn(-c4ccccc4)c3-n3cccc3)C2)cc1 (stereo not drawn), the outcome was “inactive”. In the case of CN1CCN(c2ccc(NC(=O)COc3cccc4ccccc34)cc2)CC1, the outcome is reported as “inactive”. In the case of COc1ccc(CSCCN)cc1Cl, the outcome is reported as “inactive”. With Cc1csc2c(N3CCN(C(=O)Nc4ccccc4)CC3)ncnc12 the outcome was “inactive”. With CCOC(=O)C1(Cc2ccccc2)CCN(Cc2cn[nH]c2-c2ccccc2)CC1 the outcome was “inactive”. In the case of CCOc1ccccc1C1CC(c2ccc(Cl)cc2)Nc2nc(N)nn21 (stereo not drawn), the outcome is reported as “inactive”. With O=C(c1sc2ccccc2c1Cl)N(Cc1ccccc1)C1CCS(=O)(=O)C1 (stereo not drawn) the outcome was “inactive”. For Cc1ccc(C)c(-n2cc(CNCCCn3cccn3)c(-c3ccccc3)n2)c1, the outcome was “inactive”. NC(=O)C1CCCN(CCc2ccccc2)C1 (stereo not drawn) was tested, and the outcome was “inactive”. For CCn1c(=O)c(C(=O)NNC(=O)c2ccccc2F)c(O)c2ccccc21, the outcome was “inactive”. For O=C(NCc1ccccc1)C1=C[C@H](c2ccccc2)C[C@H](OCc2ccc(CO)cc2)O1, the outcome was “inactive”. O=C(CC1C(=O)NCCN1Cc1ccccc1C(F)(F)F)NCCc1ccccn1 (stereo not drawn) was tested, and the outcome was “inactive”. With CCn1c(N2CCN(S(=O)(=O)CC)CC2)nc2ccccc21 the outcome was “inactive”.

Each compound was assayed against Short transient receptor potential channel 4 (Mus musculus) (UniProt Q9QUQ5) (assay: blockers of DAMGO-evoked TRPC4 calcium flux – cell-based, Fluo4, HEK293 TRPC4beta/mu-opioid, confirmation (AID 2636;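 active = calcium signal cut by more than 3 SD below the full-agonist control yet still positive, in both repeats and the earlier primary screen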)). Settings: at 10 µM; active compounds read high.
Short transient receptor potential channel 4 (Mus musculus), sequence (Q9QUQ5 whole entry, looked up): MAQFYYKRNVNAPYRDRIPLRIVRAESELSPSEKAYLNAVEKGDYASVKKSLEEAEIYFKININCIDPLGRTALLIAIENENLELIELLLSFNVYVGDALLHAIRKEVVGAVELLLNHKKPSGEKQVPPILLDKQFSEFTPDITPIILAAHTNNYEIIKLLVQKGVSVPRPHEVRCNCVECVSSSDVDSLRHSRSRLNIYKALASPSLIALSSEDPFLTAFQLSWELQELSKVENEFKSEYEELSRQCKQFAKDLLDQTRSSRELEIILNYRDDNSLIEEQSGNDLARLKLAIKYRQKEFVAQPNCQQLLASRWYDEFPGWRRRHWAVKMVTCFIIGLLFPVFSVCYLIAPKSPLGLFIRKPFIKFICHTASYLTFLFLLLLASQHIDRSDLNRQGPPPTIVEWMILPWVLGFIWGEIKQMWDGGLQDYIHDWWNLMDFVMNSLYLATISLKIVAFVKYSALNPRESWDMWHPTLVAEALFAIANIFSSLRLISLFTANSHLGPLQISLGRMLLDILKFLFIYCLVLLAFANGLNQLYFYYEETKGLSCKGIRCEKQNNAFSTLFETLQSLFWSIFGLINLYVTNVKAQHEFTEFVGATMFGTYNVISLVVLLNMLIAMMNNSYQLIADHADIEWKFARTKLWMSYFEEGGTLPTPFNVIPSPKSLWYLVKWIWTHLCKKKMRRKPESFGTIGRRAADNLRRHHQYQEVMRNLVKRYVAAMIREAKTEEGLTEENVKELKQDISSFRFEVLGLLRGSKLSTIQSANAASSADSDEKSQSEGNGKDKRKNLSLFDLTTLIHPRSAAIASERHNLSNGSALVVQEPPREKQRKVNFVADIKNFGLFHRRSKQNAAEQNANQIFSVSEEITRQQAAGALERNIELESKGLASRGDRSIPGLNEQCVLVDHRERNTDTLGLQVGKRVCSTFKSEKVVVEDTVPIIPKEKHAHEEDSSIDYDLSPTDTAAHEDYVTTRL
Outline: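 Test system – HEK293 cells stably co-expressing mouse TRPC4beta and mu-opioid receptor · Reagent – DAMGO agonist, submaximal followed by maximal addition · Technique – Fluo4 calcium flux fluorescence, kinetic read · Control set – no-compound wells and DAMGO maximal-stimulus wells · Doses – single final compound concentration of 10 µM · Timing – compound pre-incubation 110 s before DAMGO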
Cc1cccn2c(CNCCc3ccccn3)c(C(=O)N3CCOCC3)nc12 was tested, and the outcome was “inactive”. For COc1ccc(/C=N/NC(=O)C2COc3ccccc3O2)cc1OC (stereo not drawn), the outcome was “inactive”. In the case of CN(C)CCNC(=O)c1c(NC(=O)c2ccccc2)sc2c1CCCC2, the outcome is reported as “inactive”. With Cc1ccccc1N1CC(O)(c2ccccc2)[N+]2=C1SCC2 (stereo not drawn) the outcome was “inactive”. CC(C)Cc1ccc(CN2CCCC(NC(=O)CCn3cnnn3)C2)cc1 (stereo not drawn) was tested, and the outcome was “inactive”. CN1CCN(Cc2nc3c(c(=O)[nH]c(=O)n3C)n2Cc2c(F)cccc2Cl)CC1 was tested, and the outcome was “inactive”. With O=C(CC1C(=O)NCCN1Cc1cccc(Oc2ccccc2)c1)NCCc1ccccn1 (stereo not drawn) the outcome was “inactive”. In the case of CN(C)CCCN(C(=O)c1ccc(Cl)s1)c1nc2cc3c(cc2s1)OCO3, the outcome is reported as “inactive”. With Cc1cc(CSC(=N)N)c(CSC(=N)N)cc1C the outcome was “inactive”. With COC(=O)c1ccc(N2CCN(C)CC2)c(NC(=O)c2ccc(Br)o2)c1 the outcome was “inactive”. For CCc1cc(OCCN(C)C)ccc1Cl, the outcome was “inactive”. For C=CCn1c(/N=C/c2ccc(N(C)C)cc2)nc2ccccc21, the outcome was “inactive”. In the case of CCC1CCCCN1S(=O)(=O)c1ccc(C(=O)N(CCCN(C)C)c2nc3cc4c(cc3s2)OCO4)cc1 (stereo not drawn), the outcome is reported as “inactive”. In the case of CCn1c(CN2CCN(Cc3ccc(C)cc3)C(CCO)C2)nc2ccccc21 (stereo not drawn), the outcome is reported as “inactive”. With O=C(NCc1ccccc1)C1=C[C@@H](C2CCCCC2)C[C@@H](OCc2ccc(CO)cc2)O1 the outcome was “inactive”. CCN1CCCC1CNS(=O)(=O)c1c(C)cc(C)cc1C (stereo not drawn) was tested, and the outcome was “inactive”. For CSc1ccc(C(=O)NCC(c2ccco2)N(C)C)cc1[N+](=O)[O-] (stereo not drawn), the outcome was “inactive”. In the case of Cc1ccc2nc(N(CCCN(C)C)C(=O)c3ccc(S(=O)(=O)N4CCc5ccccc5C4)cc3)sc2c1, the outcome is reported as “inactive”. For COc1ccccc1/C=C/CN1CCCC(CCC(=O)NCc2ccc(F)c(F)c2)C1 (stereo not drawn), the outcome was “inactive”. For CC[C@@H](C)[C@H](CNC)NC[C@@H](Cc1cccc2ccccc12)NCCc1cccc(C(F)(F)F)c1, the outcome was “inactive”. In the case of CC(C)C1CC(CCNCc2ccc(N(C)C)cc2)(c2ccccc2)CCO1 (stereo not drawn), the outcome is reported as “inactive”. For Clc1cc(Cl)cc(C2=NC(Cc3ccccc3)CO2)c1 (stereo not drawn), the outcome was “inactive”. O=C(NCCc1cnc[nH]1)c1ccc(-c2ccccc2)cc1 was tested, and the outcome was “inactive”. With COCC1CCN(Cc2cn(-c3ccccc3F)nc2-c2cc(C)sc2C)CC1 the outcome was “inactive”. In the case of Cc1cc(C)cc(NC(=S)N2CCN(c3ncc(C(F)(F)F)cc3Cl)CC2)c1, the outcome is reported as “inactive”. For CC(C)C1CC(CCNCc2ccc3c(c2)OCO3)(c2ccccc2)CCO1 (stereo not drawn), the outcome was “inactive”. With Cc1ccc(CNC(=O)C2CCCN(Cc3cnn(-c4ccccc4)c3-n3cccc3)C2)cc1 (stereo not drawn) the outcome was “inactive”. CN1CCN(c2ccc(NC(=O)COc3cccc4ccccc34)cc2)CC1 was tested, and the outcome was “inactive”. In the case of COc1ccc(CSCCN)cc1Cl, the outcome is reported as “inactive”. With Cc1csc2c(N3CCN(C(=O)Nc4ccccc4)CC3)ncnc12 the outcome was “inactive”. For CCOC(=O)C1(Cc2ccccc2)CCN(Cc2cn[nH]c2-c2ccccc2)CC1, the outcome was “inactive”. With CCOc1ccccc1C1CC(c2ccc(Cl)cc2)Nc2nc(N)nn21 (stereo not drawn) the outcome was “inactive”. In the case of O=C(c1sc2ccccc2c1Cl)N(Cc1ccccc1)C1CCS(=O)(=O)C1 (stereo not drawn), the outcome is reported as “inactive”. Cc1ccc(C)c(-n2cc(CNCCCn3cccn3)c(-c3ccccc3)n2)c1 was tested, and the outcome was “inactive”. In the case of NC(=O)C1CCCN(CCc2ccccc2)C1 (stereo not drawn), the outcome is reported as “inactive”. For CCn1c(=O)c(C(=O)NNC(=O)c2ccccc2F)c(O)c2ccccc21, the outcome was “inactive”. O=C(NCc1ccccc1)C1=C[C@H](c2ccccc2)C[C@H](OCc2ccc(CO)cc2)O1 was tested, and the outcome was “inactive”. O=C(CC1C(=O)NCCN1Cc1ccccc1C(F)(F)F)NCCc1ccccn1 (stereo not drawn) was tested, and the outcome was “inactive”. With CCn1c(N2CCN(S(=O)(=O)CC)CC2)nc2ccccc21 the outcome was “inactive”.
